Source: ChEMBL document CHEMBL3352070, “Dammarane triterpenes as potential SIRT1 activators from the leaves of Panax ginseng” (J Nat Prod, 2014)
The source made the active and inactive calls. The rule behind the calls is not given here.

Legend:
[1] = target: T1, NAD-dependent protein deacetylase sirtuin-1 (Homo sapiens) (UniProt Q96EB6); assay: Activation of flag-tagged SIRT1 (unknown origin) expressed in HEK293 cells after 12 hrs by SIRT1-p53 luciferase reporter gene based assay; assay type: cell-based
T1 sequence (whole entry): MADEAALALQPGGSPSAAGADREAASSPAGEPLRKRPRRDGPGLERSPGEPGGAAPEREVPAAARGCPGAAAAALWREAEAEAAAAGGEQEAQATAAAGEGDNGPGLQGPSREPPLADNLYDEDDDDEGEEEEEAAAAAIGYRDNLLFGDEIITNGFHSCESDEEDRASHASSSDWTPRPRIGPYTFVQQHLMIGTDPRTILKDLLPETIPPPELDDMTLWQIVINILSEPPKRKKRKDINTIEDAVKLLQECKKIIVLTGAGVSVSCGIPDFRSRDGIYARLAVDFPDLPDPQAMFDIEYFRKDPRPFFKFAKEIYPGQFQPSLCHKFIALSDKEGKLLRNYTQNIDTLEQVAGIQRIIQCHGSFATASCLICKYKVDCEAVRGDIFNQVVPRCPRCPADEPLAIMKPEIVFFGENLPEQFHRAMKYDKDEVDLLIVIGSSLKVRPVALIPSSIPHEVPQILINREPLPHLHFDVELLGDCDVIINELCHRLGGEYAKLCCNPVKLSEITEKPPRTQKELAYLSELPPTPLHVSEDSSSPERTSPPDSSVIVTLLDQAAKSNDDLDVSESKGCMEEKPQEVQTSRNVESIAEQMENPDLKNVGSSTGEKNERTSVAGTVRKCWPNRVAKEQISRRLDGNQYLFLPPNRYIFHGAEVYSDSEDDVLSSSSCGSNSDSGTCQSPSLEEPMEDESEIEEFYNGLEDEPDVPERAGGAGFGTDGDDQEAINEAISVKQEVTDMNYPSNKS

[2] = target: T1, NAD-dependent protein deacetylase sirtuin-1 (Homo sapiens); assay: Activation of SIRT1 (unknown origin) at 10 to 20 ug/mL using Fluor de Lys-SIRT1 peptide by in vitro enzyme-based SIRT1-NAD/NADH assay
Summary of the method: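 SIRT1 enzyme at 0.02 U/μL in Tris-HCl pH 8.0 buffer with BSA, MgCl2, KCl and NaCl, preincubated with compound for 5 min at room temperature. Reaction started with 500 μM NAD+ and 100 μM Fluor de Lys-SIRT1 substrate (stock solution), run 1 h at room temperature. Quenched with Developer II plus 2 mM nicotinamide for 30 min, then fluorescence read at ex 360/em 450 nm. DMSO and no-enzyme controls.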

[3] = target: T1, NAD-dependent protein deacetylase sirtuin-1 (Homo sapiens); assay: Activation of flag-tagged SIRT1 (unknown origin) expressed in HEK293 cells at 2.5 to 5 ug/mL after 12 hrs by SIRT1-p53 luciferase reporter gene based assay; assay type: cell-based
[4] = tested on: HEK293; assay: Toxicity against HEK293 cells at 10 to 20 ug/ml; assay type: cell-based; conditions: human
[5] = target: T1, NAD-dependent protein deacetylase sirtuin-1 (Homo sapiens); assay: Activation of SIRT1 (unknown origin) expressed in HEK293 cells assessed as increase in NAD+/NADH ratio at 2.5 to 5 ug/mL after 12 hrs; assay type: cell-based
Summary of the method: (§1)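 HEK293 cells grown in DMEM with 10% FBS at 37 °C, 5% CO2, and treated with compound for 12 h. NAD+/NADH ratio measured in whole-cell extracts with a red-fluorescence NAD/NADH quantitation kit.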

[6] = target: T1, NAD-dependent protein deacetylase sirtuin-1 (Homo sapiens); assay: Activation of flag-tagged SIRT1 (unknown origin) expressed in HEK293 cells at 10 to 20 ug/mL after 12 hrs by SIRT1-p53 luciferase reporter gene based assay; assay type: cell-based
[7] = target: T1, NAD-dependent protein deacetylase sirtuin-1 (Homo sapiens); assay: Activation of SIRT1 (unknown origin) expressed in HEK293 cells assessed as increase in NAD+/NADH ratio at 10 to 20 ug/mL after 12 hrs; assay type: cell-based; summary of the method: as §1

Row | Compound | Activity [6] | Activity [7] | Activity [1] | Activity [2] | Activity [3] | Activity [4] | Activity [5]
1 | CC(C)=CCC[C@@](C)(O)[C@H]1CC[C@]2(C)[C@@H]1[C@H](O)C[C@@H]1[C@@]3(C)CC[C@H](O[C@@H]4O[C@H](CO)[C@@H](O)[C@H](O)[C@H]4O[C@@H]4O[C@H](CO)[C@@H](O)[C@H](O)[C@H]4O)C(C)(C)[C@@H]3CC[C@]12C |  |  | Dose-dependent effect |  |  |  | 
2 | CC(C)=CC/C=C(\C)[C@H]1CC[C@]2(C)[C@@H]1[C@H](O)C[C@@H]1[C@@]3(C)CC[C@H](O)C(C)(C)[C@@H]3[C@@H](O)C[C@]12C |  |  |  | Dose-dependent effect | Active | Toxic | Active
3 | CC(C)=CCC[C@](C)(O)[C@H]1CC[C@]2(C)[C@@H]1[C@H](O)C[C@@H]1[C@@]3(C)CC[C@H](O[C@@H]4O[C@H](CO)[C@@H](O)[C@H](O)[C@H]4O[C@@H]4O[C@H](CO)[C@@H](O)[C@H](O)[C@H]4O)C(C)(C)[C@@H]3CC[C@]12C |  |  | Active | Dose-dependent effect | Active | Toxic | Active

More lines, main results first:

Row | Activity [6] | Activity [7] | Compound | Activity [1] | Activity [2] | Activity [3] | Activity [4] | Activity [5]
4 | Active | Active | CC(C)=CCC[C@](C)(O)[C@H]1CC[C@]2(C)[C@@H]1C(=O)C[C@@H]1[C@@]3(C)CCC(=O)C(C)(C)[C@@H]3[C@@H](O)C[C@]12C |  | Dose-dependent effect |  |  | 
5 | Active | Active | CC(C)(O)/C=C/C[C@](C)(O)[C@H]1CC[C@]2(C)[C@@H]1C(=O)C[C@@H]1[C@@]3(C)CCC(=O)C(C)(C)[C@@H]3[C@@H](O)C[C@]12C |  | Dose-dependent effect |  |  | 
